Sampled rows, rich in hits. Any-hit rate of the full collection: about 1%.
Hsp70 act – switches on Hsp70 transcription. HeLa Hsp70 promoter luciferase reporter, luminescence; scaled: vehicle 0, proteasome-inhibitor control 100%. actives 0.04% (n = 200,000). activation, % at 10 µM;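 active means activation above the mean across all tested compounds plus 3 SD, cutoff set per campaign, cut at about 5.5% in these data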;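 further: 100% = MG132 at 30 µM as the positive control and 0% = DMSO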
b-catenin transl – alters nuclear translocation of beta-catenin in HeLa cells. immunofluorescence imaging. nuclear translocation activity, % at 5 µM. actives 0.3% (n = 190,000). AID 1665;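 active means nuclear translocation activity above 50% at 5 µM, with a well cell count of 50 or more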;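 further: per-cell ratio of nuclear to cytoplasmic median beta-catenin stain intensity; plate controls were DMSO negative control for no effect and GSK-3 inhibitor IX positive control for full effect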
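Test system: HeLa cells, endogenous beta-catenin; Compound: single 5 µM dose plus 0.02–20 µM confirmation series; Times: compound exposure 24 h at 37°C; Signal: fluorescence imaging of beta-catenin antibody stain plus DAPI; Read-out: % activation, nuclear-to-cytoplasmic median beta-catenin signal ratio per cell.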
TLR4 MyD88 comp – blocks binding of human TLR4 to MyD88 | actives 0.18% (n = 200,000) | O00206+Q99836 | inhibition, % at 8.4 µM | HeLa CL3-4 TLR4/MyD88 BLA complementation, FRET ratio; in the data active means inhibition above about 25%;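 further: 0% = vehicle and 100% = reference inhibitor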
TLR9-MyD88 block – blocks human TLR9 binding to MyD88 | actives 0.21% (n = 340,000) | Q9NR96+Q99836 | inhibition, % at 4.98 µM | CHO BLA complementation TLR9-MyD88, CCF4 FRET ratio;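 active means inhibition above the mean over all tested compounds plus 3 SD, cut at about 21% in these data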;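 further: 0% = DMSO only wells and 100% = clavulanate BLA inhibitor control wells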
NOD2-RIPK2 inh – NOD2-RIPK2 protein interaction inhibition; O43353; CHO BLA complementation NOD2-RIPK2, CCF4 ratio; inhibition, % at 4.98 µM; actives 0.38% (n = 360,000); in the data active means inhibition above about 21%;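 further: 0% = vehicle only and 100% = reference blocker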
Target sequence (O43353 whole entry, looked up): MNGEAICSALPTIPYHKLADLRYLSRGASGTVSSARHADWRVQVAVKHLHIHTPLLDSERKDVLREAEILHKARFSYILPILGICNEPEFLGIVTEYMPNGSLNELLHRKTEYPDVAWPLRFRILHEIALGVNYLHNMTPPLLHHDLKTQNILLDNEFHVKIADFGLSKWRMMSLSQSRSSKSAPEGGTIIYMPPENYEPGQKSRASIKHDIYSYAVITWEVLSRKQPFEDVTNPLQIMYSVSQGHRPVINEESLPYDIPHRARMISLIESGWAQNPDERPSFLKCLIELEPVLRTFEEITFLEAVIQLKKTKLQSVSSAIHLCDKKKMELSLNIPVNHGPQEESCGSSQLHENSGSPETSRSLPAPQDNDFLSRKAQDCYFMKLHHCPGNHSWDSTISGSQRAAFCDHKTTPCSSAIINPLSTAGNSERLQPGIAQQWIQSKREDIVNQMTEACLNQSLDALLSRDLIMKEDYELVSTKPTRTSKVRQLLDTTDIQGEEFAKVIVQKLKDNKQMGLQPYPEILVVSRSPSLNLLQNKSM
MT stabilizer – microtubule stabilization, imaging screen; HeLa tubulin immunostaining HCS, 24 h; share of cells brighter than vehicle mean+2SD; % tubulin-high responders, % at 10 µM; actives 0.83% (n = 200,000);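 active means plate Z-score above 3 for both tubulin-high and condensed-nucleus cell shares, with cell loss under 80%, at 10 µM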;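 further: anti alpha tubulin signal scored within the nucleus-defined area of each cell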
* hit, by the source's call; · = no result given.

SMILES | Hsp70 act | b-catenin transl | TLR4 MyD88 comp | TLR9-MyD88 block | NOD2-RIPK2 inh | MT stabilizer
COc1ccc(-n2c(SC(C)C(=O)Nc3ncc(Cl)cc3Cl)nc3ccccc32)cc1 (stereo unspecified) | -1 | 13 | 18 | -7 | -11 | 18*
COc1ccccc1NC(=O)/C(C#N)=C/C=C/c1ccco1 | 0 | 61* | -16 | -7 | -7 | 41*
CCOc1c(OC)cccc1C1CC(=O)Nc2cc3c(cc21)OCCO3 (stereo unspecified) | 0 | 7 | -18 | -4 | 6 | 22*
O=C(C[n+]1cccc(/C=N/O)c1)NC(=O)Nc1ccccc1 | · | · | · | · | 8 | ·
CC1(C)Cc2nc3sc4c(=O)n(CC(=O)NCc5ccccc5)cnc4c3cc2CO1 | 0 | · | 7 | -4 | -8 | 34*
Cc1cc2c(cc1C)C(c1cc(Br)ccc1F)CC(=O)N2 (stereo unspecified) | 0 | 23 | 12 | 2 | -2 | 27*
Nc1ccc(Nc2nc(-c3cc4ccccc4oc3=O)cs2)cc1 | 0 | 1 | 3 | 3 | 0 | 1
COc1cc(C(=O)OCn2nnc3ccccc3c2=O)cc(OC)c1OC | 0 | 83* | -4 | -1 | -5 | 6
O=C(CN1CCN(Cc2ccccc2)CC1)N1CCCc2c1c(=O)oc1ccc(O)cc21 | 0 | 0 | -15 | 7 | 4 | 35*
O=C(/C=C/c1ccccc1)Nc1ccc(Cl)cn1 | 2 | 3 | -4 | 0 | -7 | 25*
COc1ccccc1N1CCN(C(=O)c2oc3cc(C)cc(C)c3c2C)CC1 | 0 | 1 | -8 | -8 | -6 | 25*
O=C(CSc1nnc(CNC(=O)c2c(F)cccc2Cl)o1)Nc1ccccc1 | 0 | 1 | 6 | -11 | -3 | 1
CCOc1cc(C#N)c(NC(=O)c2ccco2)cc1OCC | 0 | 8 | 8 | -2 | -4 | 40*
CCc1ccc(-c2cn3nc(C)c(C)nc3n2)cc1 | -1 | -2 | 27* | -1 | 8 | 2
O=C(Nc1ccc(Cl)cn1)c1ccccc1[N+](=O)[O-] | 0 | 1 | 8 | 10 | -8 | 23*
O=C(c1cnn2c1NC(c1ccco1)CC2C(F)(F)F)N1CCN(c2cccc(Cl)c2)CC1 (stereo unspecified) | 0 | 44 | -2 | 3 | 4 | 45*
N#C/C(=C\c1ccc(Cl)c([N+](=O)[O-])c1)c1ccccn1 | 0 | 80* | 25 | 6 | 8 | 66
CN(C)Cc1c(O)ccc2c(-c3ccccc3)cc(=O)oc12 | 0 | -1 | 10 | 6 | 9 | 2
Cc1nc(N2CCC(C)CC2)c2oc3ccccc3c2n1 | 0 | 1 | 5 | -6 | 0 | 24*
CC(C)NS(=O)(=O)c1ccc(OCC(=O)N2CCCC2)cc1 | 0 | 0 | -3 | -1 | 2 | 4
CCOC(=O)Nc1ccc(S(=O)(=O)N2CCC(C)CC2)cc1 | 0 | 3 | -19 | 4 | -8 | 18*
CCOC(=O)C(C)Oc1cccc2c(=O)n(CC(=O)NCc3ccc(F)cc3)ccc12 (stereo unspecified) | · | 106* | · | 0 | 4 | ·
COC(=O)CS(=O)(=O)c1nnc([C@H](Cc2ccccc2)NC(=O)OC(C)(C)C)o1 | 0 | 0 | 8 | -2 | 46* | 2
COc1cc(C2Nc3ccc4ncccc4c3C3=C2C(=O)CCC3)ccc1O (stereo unspecified) | 0 | -2 | 3 | -1 | -5 | 27*
O=C(O)CCC(=O)N1CCN(S(=O)(=O)c2ccc3ccccc3c2)CC1 | · | · | · | -2 | 11 | ·
SMILES | Hsp70 act | b-catenin transl | TLR4 MyD88 comp | TLR9-MyD88 block | NOD2-RIPK2 inh | MT stabilizer
CCN(CC)S(=O)(=O)c1ccc2[nH]cc(C(=O)NCCC3=CCCCC3)c(=O)c2c1 | -1 | 0 | -1 | 3 | -10 | 33*
CO/N=C/C(=N\Nc1ccc(OC)cc1)C(=O)c1ccc(OC)cc1 | 0 | · | -5 | 2 | -3 | 53*
COc1ccc(C2=NOC(C(=O)NCc3cccs3)C2)cc1OC (stereo unspecified) | 0 | · | 3 | · | · | 41*
CCCc1nc(SCC(=O)Nc2cc(C)on2)c2ccccc2n1 | 0 | -2 | 0 | -2 | -6 | 3
Cc1cc(C)n(-c2nc3c(c(=O)[nH]c(=O)n3C)n2CCc2ccccc2)n1 | 0 | -2 | 2 | -5 | 2 | 41*
O=C(NC1CCCC1)c1cc2nc(-c3ccccc3)cc(-c3ccccc3)n2n1 | · | -1 | · | -3 | -10 | ·
O=C(Nc1ccc(NC(=S)NC(=O)C(c2ccccc2)c2ccccc2)cc1)c1ccccc1 | 0 | · | -6 | -15 | -10 | 40*
Cc1nc2ccc(C(=O)NCCc3c[nH]c4ccccc34)cn2c1N(C)C(=O)CCc1ccccc1 | · | · | · | · | -12 | ·
COc1ccc(OC)c(C2Nc3ccccc3NC3=C2C(=O)CC(C)(C)C3)c1 (stereo unspecified) | · | · | · | 8 | -3 | ·
c1ccc(-c2cc(-c3nnc4n3N=C(c3ccc5ccccc5c3)CS4)[nH]n2)cc1 | 0 | 0 | 5 | -8 | -9 | 21*
COCC1CCCCC1OS(N)(=O)=O (stereo unspecified) | · | · | · | -12 | 4 | ·
O=C(NCc1ccccc1CN1CCCC1)c1ccc(S(=O)(=O)Nc2ccccc2)cc1 | · | · | · | -5 | -7 | ·
Cc1onc(-c2ccccc2)c1C(=O)N/N=C/c1cc(Br)c(Br)o1 | 0 | · | 7 | -6 | 10 | 4
CNc1ccc(/C=C(\C#N)c2ccccn2)cc1[N+](=O)[O-] | 0 | 2 | -20 | -16 | -7 | 2
CCOC1=CC2=C(C(=O)C(Cl)=CC2=O)[C@@H]2CN(S(=O)(=O)c3ccc(C)cc3)[C@@H](c3ccccc3)[C@H]12 | · | · | · | · | 0 | ·
Cc1cc(C(=O)CSc2nnc(NCc3ccccc3)s2)c(C)n1C | 0 | 111* | -1 | -1 | -9 | 46
CCOc1ccc(Nc2cc(C)nc(-n3nc(C)cc3C)n2)cc1 | 0 | 87* | 1 | -1 | 10 | 16
Cc1c(C(=O)NCc2ccc3c(c2)OCO3)sc(=O)n1Cc1cccc(F)c1 | · | · | · | · | -5 | ·
O=C(NCc1cc(Cl)cc(Cl)c1)c1csc([C@@H]2C[C@H](O)[C@@H](CO)O2)n1 | · | · | · | · | -6 | ·
